STAT1 blocker: STAT1 signaling inhibitors, primary screen, cell-based, HTS, luciferase reporter | NIH 3T3 STAT1-luciferase reporter, IFN-gamma, luminescence | inhibition, % at 5.5 µM | 200,000 compounds, 0.35% hits;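 active = inhibition above a set limit, the mean inhibition across all tested compounds plus 3 SD, cut at about 34% in these data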
NF-kB neuron act: activators of NF-kB expression in neurons, primary screen, cell-based, HTS; 190,000 compounds, 1.6% hits; human neuronal cells, NF-kB reporter expression; hits give high values; fold change at 12.5 µM; in the data active = fold change above about 3.3
STAT3 blocker: IL-6 driven STAT3 reporter inhibitors, primary screen, U3A cells, luciferase, luminescence, MLSCN library | inhibition, % at 5.5 µM | 190,000 compounds, 0.89% hits | IL-6 STAT3-luciferase reporter; host cell line lacks STAT1;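 active = inhibition above the mean inhibition across all screened compounds plus 3 SD, cut at about 44% in these data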
STAT1 act-1: STAT1 signaling activators, primary screen, cell-based, HTS, luciferase reporter; NIH 3T3 STAT1-luciferase reporter, IFN-gamma, luminescence; 100% = IFN-gamma alone, no compound; activation (% of control), % at 5.5 µM; 200,000 compounds, 2.6% hits; AID 932, 2007;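 active = activation above the screen-wide mean activation plus 3 SD, cut at about 130% in these data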
STAT3 act-1: IL-6 driven STAT3 reporter potentiators, primary screen, U3A cells, luciferase, luminescence, MLSCN library; 190,000 compounds, 0.91% hits; activation (% of control), % at 5.6 µM; IL-6 STAT3-luciferase reporter; 100% = signal with IL-6 EC80 alone;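 active = activation above the screen-wide mean of compound activation plus 3 SD, cut at about 130% in these data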
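Test system: STAT3-luciferase reporter U3A cells; Detection: reporter luminescence signal; Times: 1 h compound pre-exposure, 6 h IL-6 stimulation, 37 °C; Benchmarks: IL-6-only high control; Also added: IL-6 stimulus at 33 ng/mL final.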
APP 5'UTR act: activators of APP 5'UTR luciferase reporter, primary screen, SH-SY5Y cells; SH-SY5Y APP 5'UTR luciferase reporter, luminescence; zero percent = DMSO vehicle wells; activation, % at 2 µM; 190,000 compounds, 1% hits;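 active = activation above a set limit, based on mean plus 3 SD of controls, cut at about 140% in these data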
STAT3 act-2: STAT3 reporter potentiators, retest of hits, confirmation, U3A cells, luciferase, luminescence | shares compounds with STAT3 act-1 | IL-6 potentiation; U3A cells lack STAT1; 100 means same as IL-6 alone | potentiation (% of control), % at 5.7 µM | 1,200 compounds, 64% hits | AID 1267, 2008;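 active = percent activation of the STAT3 luciferase reporter above a set limit taken from the earlier primary screen, cut at about 130% in these data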
NFkB act STAT3ct: NF-kB reporter activators in human cells, counter-screen for STAT3 activator project; shares compounds with STAT3 act-1; NF-kappaB reporter activation; activation (% of control), % at 5.7 µM; 1,200 compounds, 11% hits; AID 1309, 2008; in the data active = activation above about 120%;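 note: reporter induced by TNF-alpha stimulation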
STAT1 act-2: STAT1 reporter activators, IFN-gamma induced, counter-screen for STAT3 activator project, cell-based, NIH 3T3, luciferase luminescence | 1,200 compounds, 13% hits | activation (% of control), % at 5.7 µM | shares compounds with STAT3 act-1 | NIH 3T3 STAT1-luciferase reporter;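 active = activation above the solvent-only control well mean plus 3 SD, set per screening run, cut at about 120% in these data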
Hits are given with their value; n = inactive; x = no result given; ! = not confirmed by another sample. Only some compounds are listed: those with a hit (about 4.9% of all), similar ones and a draw of the others.

SMILES	STAT1 blocker	NF-kB neuron act	STAT3 blocker	STAT1 act-1	STAT3 act-1	APP 5'UTR act	STAT3 act-2	NFkB act STAT3ct	STAT1 act-2
CC(C)(C)c1ccc(S(=O)(=O)NCC(=O)Nc2ccc(-c3nc4ccccc4s3)cc2)cc1	n	n	n	n	n	n	x	x	x
Cc1ccc(C)n1-c1ccc(C(=O)NN)s1	n	n	n	n	n	n	x	x	x
CSc1nc2ccc(S(=O)(=O)N3CCCCC3)cc2s1	n	n	n	n	n	n	x	x	x
CCn1c(CSc2ncccn2)nnc1SCC(=O)N1CCc2ccccc21	n	n	n	n	148	n	n	n	n
COc1ccc(CC(=O)NCCC(C)C)cc1S(=O)(=O)N1CCOCC1	n	n	n	n	n	n	x	x	x
COc1ccc(C(=O)NN(C)c2nc(C(F)(F)F)nc3ccccc23)cc1	n	n	n	n	156	n	n	165	n
COc1cc(-c2nnc(CSc3nc4ccccc4s3)o2)cc(OC)c1OC	n	n	n	n	137	n	n	n	n
CC(C)CC(=O)NC(=S)Nc1nc(-c2ccccc2)cs1	n	n	n	n	144	n	140	n	n
O=C1C(=C(c2ccccc2)c2ccccc2)Nc2ccccc21	n	n	n	n	147	n	139	n	n
CCn1cc(CN2CCc3c([nH]c4ccccc34)C2c2cccc(O)c2)c(C)n1 (stereo unspecified)	n	n	n	n	142.3	n	139.8	n	n
CCc1ccc2c(c1)C(=O)c1ccccc1C2=O	n	3.5	n	n	142	n	151	131	165
O=C(Nc1nc2ccccc2s1)c1ccc2c(c1)S(=O)(=O)c1ccccc1C2=O	n	n	n	n	139.8	n	n	n	n
CSc1ncc(CN2CCc3c([nH]c4ccccc34)C2c2cccc(O)c2)cn1 (stereo unspecified)	n	n	n	n	154.3	n	146.6	n	n
COC(=O)c1ccc(/C=N/NC(=O)CC(=O)NCc2cccnc2)cc1	n	n	n	n	n	n	x	x	x
CC(=O)Nc1cccc2c1C(=O)N(c1ccc(C)cc1)C2=O	n	n	n	n	160	n	163	n	121
COc1ccc(C(=O)O/N=C(\N)c2ccncc2)cc1OC	n	n	n	n	n	n	x	x	x
O=C(O)C1Cc2[nH]cnc2C(c2ccccc2O)N1 (stereo unspecified)	n	n	n	n	143	n	172	n	n
COc1cccc(/C=N/NC(=O)CNC(=O)c2ccc3c(c2)OCCO3)c1O	n	n	n	n	n	n	x	x	x
O=C1NC(=O)C2(COC(c3cccnc3)OC2)S1 (stereo unspecified)	n	n	n	n	n	n	x	x	x
O=c1c2c(-c3ccccc3)csc2nc2n1CCC2	n	n	n	n	n	n	x	x	x
CC(C)(CO)N=Cc1c(O)[nH]c2ccccc12	n	n	n	n	142	n	137	n	n
CCOc1ccccc1C1C2=C(COC2=O)Nc2cc3c(cc21)OCO3 (stereo unspecified)	n	3.3	n	n	141	n	n	131	n
O=S(=O)(NC1CCCC1)c1ccc(S(=O)(=O)N(Cc2cccs2)CC2CCCO2)cc1 (stereo unspecified)	n	n	n	n	n	n	x	x	x
COc1ccc(-n2c(N)c(-c3nc4ccccc4n3C)sc2=S)cc1	n	n	n	n	148	n	173	n	n
O=C(NC(=S)NCCN1CCOCC1)c1ccc(Cl)cc1	n	n	n	n	n	n	x	x	x
SMILES	STAT1 blocker	NF-kB neuron act	STAT3 blocker	STAT1 act-1	STAT3 act-1	APP 5'UTR act	STAT3 act-2	NFkB act STAT3ct	STAT1 act-2
CC(=O)Nc1ccc2oc(C)nc2c1	n	n	n	n	n	n	x	x	x
O=S(=O)(c1ccc(Cl)cc1)N1CCN(c2ncccn2)CC1	n	x	n	n	n	n	x	x	x
CCCn1c(=O)c(C(=O)Nc2ccccc2)c(O)c2ccccc21	n	n	n	n	137	n	n	n	n
Cc1csc(N(C(=O)c2ccccc2F)c2ccccc2)n1	n	n	n	n	n	n	x	x	x
COc1cc(/C=C/C(=O)c2ccccc2O)cc(OC)c1OC	n	n	n	n	n	n	x	x	x
COC(=O)c1sccc1NC(=O)c1cc2c(s1)CCCC2	n	n	n	n	170	n	146	n	n
CC(=O)NS(=O)(=O)c1ccc(NC(=O)COc2ccc(C(=O)c3ccccc3)cc2)cc1	n	n	n	n	n	n	x	x	x
OC[C@@H](O)C1OC2NC(=S)OC2C1O (stereo partly specified)	n	n	n	n	n	n	x	x	x
CN1C(=O)C(CC(=O)NC2CCCCC2)SC1=Nc1ccccc1 (stereo unspecified)	n	n	n	n	n	n	x	x	x
COc1ccc(Cl)cc1S(=O)(=O)N1CCCC1	n	n	n	n	n	n	x	x	x
O=[N+]([O-])c1ccc(C2OCCO2)cc1CS(=O)(=O)c1ccccc1	n	n	n	n	n	n	x	x	x
CCN(CC)CCCNC(=O)c1cc2c(-c3ccc(Cl)cc3)nn(C)c2s1	n	n	n	n	160.5	n	156.2	n	n
C=CCn1c(-c2ccc(Cl)cc2)cnc1SC(C)C(=O)NC(N)=O (stereo unspecified)	n	n	n	n	n	n	x	x	x
COc1cc(NC(=O)c2cc(-c3ccco3)on2)c(OC)cc1Cl	n	n	n	n	165	n	145	n	n
O=C(NCCO)C(O)C(O)C(=O)NCCO (stereo unspecified)	n	n	n	n	n	n	x	x	x
COc1ccccc1-c1nnc(SCC(=O)N2CCOCC2)o1	n	n	n	n	151	n	159	n	n
Cc1ccc(CNC(=O)Cc2csc(Nc3nc(=S)[nH]c4ccccc34)n2)cc1	n	n	n	n	141	n	133	n	n
Cc1ccc(C(=O)Nc2ccccc2N2CCCCC2)cc1[N+](=O)[O-]	n	n	n	n	n	n	x	x	x

Screens (PubChem BioAssay)
